The record followed here is PMC4616004 (International journal for parasitology, 2008).

In series [1] the test system is Pf lipase (Pseudomonas fluorescens lipase). Briefly: fluorescent esterase assay. The series is classed as biochemical. The note with it: pH 6.8, 25 °C, 1 mM MgCl2. The gist of the method:
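Commercial lipase, stored in glycerol-containing buffer at −20 °C, was used at 4.6 nM final. Acetyl, propionyl or butyryl 4-methylumbelliferyl esters were freshly diluted in ice-cold buffer (137 mM NaCl, 2.7 mM KCl). Reactions ran at 25 °C, with fluorescence (Ex 355, Em 444) read every minute and converted via a 4-methylumbelliferone standard curve. No-protein backgrounds were subtracted, and 10-min points were used. Km came from non-linear fits of duplicate/triplicate reactions.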

Series [2] deals with T1, MBP-CpHDAC3 (recombinant CpHDAC3) (Cryptosporidium parvum, UniProt Q5CPX0).
T1 sequence (Q5CPX0 1-973): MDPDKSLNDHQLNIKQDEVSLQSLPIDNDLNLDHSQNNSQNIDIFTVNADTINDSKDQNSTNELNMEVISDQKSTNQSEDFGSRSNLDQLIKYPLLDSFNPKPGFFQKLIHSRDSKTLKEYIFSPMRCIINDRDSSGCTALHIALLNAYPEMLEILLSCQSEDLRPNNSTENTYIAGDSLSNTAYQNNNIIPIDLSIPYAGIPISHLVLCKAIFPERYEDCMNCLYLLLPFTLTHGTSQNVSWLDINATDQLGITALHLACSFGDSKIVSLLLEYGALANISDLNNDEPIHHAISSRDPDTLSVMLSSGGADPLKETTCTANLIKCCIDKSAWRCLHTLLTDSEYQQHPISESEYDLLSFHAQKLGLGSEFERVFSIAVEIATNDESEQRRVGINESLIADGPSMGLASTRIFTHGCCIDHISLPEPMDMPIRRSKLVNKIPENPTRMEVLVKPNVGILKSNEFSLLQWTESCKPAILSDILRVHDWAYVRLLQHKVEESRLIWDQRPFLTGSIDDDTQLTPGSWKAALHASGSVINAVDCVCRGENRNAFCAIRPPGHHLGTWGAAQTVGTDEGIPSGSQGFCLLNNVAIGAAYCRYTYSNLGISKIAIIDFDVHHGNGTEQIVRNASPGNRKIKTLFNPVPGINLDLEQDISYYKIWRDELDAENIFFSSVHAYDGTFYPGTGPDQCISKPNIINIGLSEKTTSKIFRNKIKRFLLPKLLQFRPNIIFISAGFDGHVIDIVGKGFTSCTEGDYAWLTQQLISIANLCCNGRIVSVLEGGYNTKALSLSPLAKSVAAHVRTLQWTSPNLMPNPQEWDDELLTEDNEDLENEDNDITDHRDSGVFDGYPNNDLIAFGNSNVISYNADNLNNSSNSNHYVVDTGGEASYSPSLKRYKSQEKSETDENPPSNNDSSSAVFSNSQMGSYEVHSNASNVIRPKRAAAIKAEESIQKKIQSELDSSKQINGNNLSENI
The series is described as follows: Fluor de Lys fluorogenic deacetylase assay. In kind it is biochemical.

The target of series [3] is T1, MBP-CpHDAC3 (recombinant CpHDAC3). Briefly: Fluor de Lys fluorogenic deacetylase assay. The note with it: pH 8.1, 20 °C, 1 mM MgCl2. The series is classed as biochemical.
Substrate in series [4]: CC(=O)Oc1ccc2c(C)cc(=O)oc2c1
Briefly: fluorescent esterase assay. In kind it is biochemical, Cryptosporidium parvum. The note with it: pH 6.8, 25 °C, 1 mM MgCl2.

Substrate in series [5]: CCC(=O)Oc1ccc2c(C)cc(=O)oc2c1
The series is described as follows: fluorescent esterase assay. In kind it is biochemical, Cryptosporidium parvum. The settings on record: pH 6.8, 25 °C, 1 mM MgCl2.

Where two headings read alike, the source gives them in different places.

Turning to `CCCC(=O)Oc1ccc2c(C)cc(=O)oc2c1` [4-methylumbelliferyl-butyrate], the Km in series [1] (read-out: Butyryl esterase / Km) worked out at 260 ± 30 µM.
For the molecule `CCC(=O)Oc1ccc2c(C)cc(=O)oc2c1` [4-methylumbelliferyl-propionate], the Km in series [1] (read-out: Propionyl esterase / Km) amounted to 710 ± 390 µM.
For `CC(=O)Oc1ccc2c(C)cc(=O)oc2c1` [4-methylumbelliferyl-acetate], in series [1] (read-out: Acetyl esterase / Km), the Km came out at 230 ± 48 µM.
Consider `CC(/C=C/C(=O)NO)=C\[C@@H](C)C(=O)c1ccc(N(C)C)cc1` [Trichostatin A], for which the IC50 in series [2] turned out to be 18 ± 1.3 nM.
The same measure, in the same setting: with `Cn1cc(C(=O)Cc2ccccc2)cc1C=CC(=O)NO` [APHA 8] the figure was 310 ± 1.2 nM; with `C=C[C@@H](O)[C@@H]1O[C@H]1/C=C/[C@@H]1O[C@H]1[C@@H](C)O` [Depudecin], 86 ± 2.4 nM; with `O=C(CCCCCCC(=O)Nc1ccccc1)NO` [Vorinostat], 89 ± 7.9 nM.
Turning to Fluor de Lys substrate, the Km in series [3] came to 61 ± 3.4 µM.

B1: MBP-CpHDAC3 (recombinant CpHDAC3) (Cryptosporidium parvum Iowa II) (protein)
chain: T1 sequence (Q5CPX0 1-973)
As for B1, in series [4], the Km worked out at 89 ± 18 µM and the kcat was 0.01 ± 0.00089 s⁻¹. In series [5], the Km turned out to be 77 ± 30 µM and the turnover number (kcat) turned out to be 0.00058 ± 9.2e-05 s⁻¹.

What is called IC50 is the concentration at which inhibition is half-maximal. As usually defined, the kcat is the number of substrate molecules converted per active site and unit of time at saturation.
